Reference: ChEMBL document CHEMBL5108039, “Piperazine tethered bergenin heterocyclic hybrids: design, synthesis, anticancer activity, and molecular docking studies” (RSC Med Chem, 2022)
The source made the active and inactive calls. No cut-off for these calls is given here.

What was measured:
[1] = Cytotoxicity against human BEAS-2B cells assessed as cell growth inhibition; type: toxicity, cell-based
How it was run: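 Compounds were dissolved in sterile DMSO as 10 mg ml−1 stocks and tested in vitro for cytotoxicity in a cell-line panel, with DMSO (0.01%) as vehicle control and doxorubicin as standard. Mean IC50 values were reported, and the normal lung epithelial cells were tested up to 100 μM.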

SCC-9 [2] = assay: Induction of apoptosis in human SCC-9 cells assessed as upregulation of E-cad gene expression at 32 uM by qRT-PCR analysis; type: functional, cell-based
CAL-27 [3] = assay: Induction of apoptosis in human CAL-27 cells assessed as live cells at 32 uM incubated for 24 hrs by Annexin V-FITC/PI staining based flow cytometric analysis (reference value: 99.8 %); type: functional
How it was run: (§1)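 CAL27 cells were treated with vehicle, doxorubicin or test compounds at 10–63 μM, and apoptosis was assessed by annexin V–FITC/PI staining with flow cytometry. Cells were scored as live, early apoptotic, late apoptotic or necrotic. The vehicle was DMSO (0.01%).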

SCC-9 [4] = assay: Induction of apoptosis in human SCC-9 cells assessed as upregulation of Bax gene expression at 16 uM by qRT-PCR analysis; type: functional, cell-based
SCC-9 [5] = assay: Cell cycle arrest in human SCC-9 cells assessed as accumulation at G2/M phase at 32.4 uM incubated for 24 hrs by flow cytometry (reference value: 14.2 %); type: functional
CAL-27 [6] = assay: Induction of apoptosis in human CAL-27 cells assessed as downregulation of Oct-4 gene expression at 32 uM by qRT-PCR analysis; type: functional, cell-based
How it was run: (§2)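 CAL27 cells were treated with test compounds at several concentrations. Relative expression of vimentin, E-cad, Nanog, Oct-4, Bax and BcL-2 was measured by qRT-PCR against vehicle-treated control cells.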

CAL-27 [7] = assay: Induction of apoptosis in human CAL-27 cells assessed as upregulation of Bax gene expression at 32 uM by qRT-PCR analysis; type: functional, cell-based
How it was run: (§3)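 CAL27 cells were treated with test agents at different concentrations. Relative mRNA levels of vimentin, E-cad, Nanog, Oct-4, Bax and Bcl-2 were then quantified by qRT-PCR as apoptosis, EMT and stemness markers.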

CAL-27 [8] = assay: Induction of apoptosis in human CAL-27 cells assessed as downregulation of vimentin gene expression at 16 uM by qRT-PCR analysis; type: functional, cell-based; how it was run: as §2
CAL-27 [9] = assay: Induction of apoptosis in human CAL-27 cells assessed as late apoptotic cells at 32 uM incubated for 24 hrs by Annexin V-FITC/PI staining based flow cytometric analysis (reference value: 0.1 %); type: functional; how it was run: as §1
SCC-9 [10] = assay: Induction of apoptosis in human SCC-9 cells assessed as necrotic cells at 32.4 uM incubated for 24 hrs by Annexin V-FITC/PI staining based flow cytometric analysis (reference value: 0.1 %); type: functional
CAL-27 [11] = assay: Induction of apoptosis in human CAL-27 cells assessed as downregulation of BcL-2 gene expression at 16 uM by qRT-PCR analysis; type: functional, cell-based; how it was run: as §2
CAL-27 [12] = assay: Induction of apoptosis in human CAL-27 cells assessed as early apoptotic cells at 32 uM incubated for 24 hrs by Annexin V-FITC/PI staining based flow cytometric analysis (reference value: 0.1 %); type: functional; how it was run: as §1
SCC-9 [13] = assay: Induction of apoptosis in human SCC-9 cells assessed as late apoptotic cells at 32.4 uM incubated for 24 hrs by Annexin V-FITC/PI staining based flow cytometric analysis (reference value: 1.4 %); type: functional
CAL-27 [14] = assay: Induction of apoptosis in human CAL-27 cells assessed as late apoptotic cells at 16 uM incubated for 24 hrs by Annexin V-FITC/PI staining based flow cytometric analysis (reference value: 0.1 %); type: functional; how it was run: as §1
CAL-27 [15] = assay: Induction of apoptosis in human CAL-27 cells assessed as upregulation of E-cad gene expression at 16 uM by qRT-PCR analysis; type: functional, cell-based; how it was run: as §3
CAL-27 [16] = assay: Cell cycle arrest in human CAL-27 cells assessed as accumulation at G0/G1 phase at 16 uM incubated for 24 hrs by flow cytometry (reference value: 77.6 %); type: functional
CAL-27 [17] = assay: Induction of apoptosis in human CAL-27 cells assessed as upregulation of E-cad gene expression at 32 uM by qRT-PCR analysis; type: functional, cell-based; how it was run: as §3
SCC-9 [18] = assay: Cell cycle arrest in human SCC-9 cells assessed as accumulation at G0/G1 phase at 32.4 uM incubated for 24 hrs by flow cytometry (reference value: 70.8 %); type: functional
CAL-27 [19] = assay: Cell cycle arrest in human CAL-27 cells assessed as accumulation at S phase at 32 uM incubated for 24 hrs by flow cytometry (reference value: 3.6 %); type: functional
SCC-9 [20] = assay: Induction of apoptosis in human SCC-9 cells assessed as downregulation of vimentin gene expression at 16 uM by qRT-PCR analysis; type: functional, cell-based
SCC-9 [21] = assay: Cytotoxicity against human SCC-9 cells assessed as cell growth inhibition; type: functional, cell-based
How it was run: (§4)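 Compounds were dissolved in sterile DMSO as 10 mg ml−1 stocks and tested for in vitro growth inhibition of human cancer cell lines. Doxorubicin was the standard drug and DMSO (0.01%) the vehicle control. IC50 values are reported as means.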

MCF7 = assay: Cytotoxicity against human MCF7 cells assessed as cell growth inhibition; type: functional, cell-based; how it was run: as §4
CAL-27 [22] = assay: Cell cycle arrest in human CAL-27 cells assessed as accumulation at G0/G1 phase at 32 uM incubated for 24 hrs by flow cytometry (reference value: 77.6 %); type: functional
CAL-27 [23] = assay: Induction of apoptosis in human CAL-27 cells assessed as downregulation of Oct-4 gene expression at 16 uM by qRT-PCR analysis; type: functional, cell-based; how it was run: as §2
SCC-9 [24] = assay: Induction of apoptosis in human SCC-9 cells assessed as downregulation of vimentin gene expression at 32 uM by qRT-PCR analysis; type: functional, cell-based
CAL-27 [25] = assay: Induction of apoptosis in human CAL-27 cells assessed as early apoptotic cells at 16 uM incubated for 24 hrs by Annexin V-FITC/PI staining based flow cytometric analysis (reference value: 0.1 %); type: functional; how it was run: as §1
SCC-9 [26] = assay: Induction of apoptosis in human SCC-9 cells assessed as downregulation of Oct-4 gene expression at 32 uM by qRT-PCR analysis; type: functional, cell-based
CAL-27 [27] = assay: Induction of apoptosis in human CAL-27 cells assessed as necrotic cells at 16 uM incubated for 24 hrs by Annexin V-FITC/PI staining based flow cytometric analysis (reference value: 0.0 %); type: functional; how it was run: as §1
SCC-9 [28] = assay: Induction of apoptosis in human SCC-9 cells assessed as downregulation of Nanog gene expression at 32 uM by qRT-PCR analysis; type: functional, cell-based
SCC-9 [29] = assay: Induction of apoptosis in human SCC-9 cells assessed as upregulation of E-cad gene expression at 16 uM by qRT-PCR analysis; type: functional, cell-based
SCC-9 [30] = assay: Cell cycle arrest in human SCC-9 cells assessed as accumulation at S phase at 16.2 uM incubated for 24 hrs by flow cytometry (reference value: 14.4 %); type: functional
SCC-9 [31] = assay: Induction of apoptosis in human SCC-9 cells assessed as necrotic cells at 16.2 uM incubated for 24 hrs by Annexin V-FITC/PI staining based flow cytometric analysis (reference value: 0.1 %); type: functional
SCC-9 [32] = assay: Induction of apoptosis in human SCC-9 cells assessed as live cells at 32.4 uM incubated for 24 hrs by Annexin V-FITC/PI staining based flow cytometric analysis (reference value: 95.7 %); type: functional

## COc1ccc(-c2csc(NC(=O)CN3CCN(Cc4c(O)c(OC)c(O)c5c4C(=O)OC4C5O[C@H](CO)[C@@H](O)[C@@H]4O)CC3)n2)cc1 (stereo partly drawn)
[1]
  IC50: > 100 µM
SCC-9 [2]
  Activity: Active
CAL-27 [3]
  Activity: 91%
SCC-9 [4]
  Activity: Active
SCC-9 [5]
  Activity: 10.5%
CAL-27 [6]
  Activity: Active
CAL-27 [7]
  Activity: Active
CAL-27 [8]
  Activity: Active
CAL-27 [9]
  Activity: 4.3%
SCC-9 [10]
  Activity: 33.8%
CAL-27 [11]
  Activity: Active
CAL-27 [12]
  Activity: 2.8%
SCC-9 [13]
  Activity: 17.5%
CAL-27 [14]
  Activity: 2%
CAL-27 [15]
  Activity: Active
CAL-27 [16]
  Activity: 85.5%
CAL-27 [17]
  Activity: Active
SCC-9 [18]
  Activity: 77.6%
CAL-27 [19]
  Activity: 3.1%
SCC-9 [20]
  Activity: Active
SCC-9 [21]
  IC50: 32.4 µM
MCF7
  IC50: > 100 µM
CAL-27 [22]
  Activity: 87.1%
CAL-27 [23]
  Activity: Active
SCC-9 [24]
  Activity: Active
CAL-27 [25]
  Activity: 2.7%
SCC-9 [26]
  Activity: Active
CAL-27 [27]
  Activity: 0.9%
SCC-9 [28]
  Activity: Active
SCC-9 [29]
  Activity: Active
SCC-9 [30]
  Activity: 16%
SCC-9 [31]
  Activity: 9.2%
SCC-9 [32]
  Activity: 42.8%
